Measured values taken from ChEMBL document CHEMBL2040818, “Synthesis and in vitro evaluation of novel tetrazole embedded 1,3,5-trisubstituted pyrazoline derivatives as Entamoeba histolytica growth inhibitors” (Eur J Med Chem, 2012).

Legend:
[1] = Selectivity index, ratio of IC50 for human HepG2 cells to IC50 for Entamoeba histolytica HM1:IMSS
Entamoeba histolytica = experiment: Antiamoebic activity against Entamoeba histolytica HM1:IMSS after 72 hrs by microdilution method; type: functional, organism-based; settings: HM-1:IMSS
[2] = Cytotoxicity against human HepG2 cells assessed as cell viability at 100 uM after 48 hrs by MTT assay; type: cell-based; settings: read-out: Activity
Summary of the method: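 HepG2 grown in DMEM, 10% heat-inactivated FBS, antibiotics, 37 °C, 5% CO2; 1.2 × 10^4 cells/well pre-grown 48 h, then exposed to compounds (3.13–100 µM; DMSO stocks diluted in medium) for 48 h at 37 °C; MTT read-out at 570 nm, reference 655 nm; viability as % of untreated control; triplicate, repeated thrice.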

HepG2 = experiment: Cytotoxicity against human HepG2 cells after 48 hrs by MTT assay; settings: HepG2, 48 h
in vitro [3] = settings: human, HepG2 cells
in vitro [4] = settings: human, HepG2 cells; remark: listed apart in the source
[5] = Cytotoxicity against human HepG2 cells assessed as cell viability at 50 to 100 uM after 48 hrs by MTT assay

Row | Structure (SMILES) | IC50 (Entamoeba histolytica) | Ratio IC50 [1] | viability at 48 h, 100 µM [2] | IC50 (HepG2) | viability at 48 h, 25 µM (in vitro [3]) | viability at 48 h, 3.13 µM (in vitro [4]) | viability at 48 h, 100 µM [5]
1 | COc1ccc(-c2nnnn2CC(=O)N2N=C(c3ccccc3)CC2c2ccc(C)cc2)cc1 (configuration not stated) | 1.28 µM | >78.12 | ≥ 68% | > 100 µM | – | – | –
2 | O=C(/C=C/c1ccc([N+](=O)[O-])cc1)c1ccccc1 | 6.02 µM | 10.74 | – | 64.7 µM | 72% | 95% | 40%
3 | Cc1ccc(/C=C/C(=O)c2ccccc2)cc1 | 4.38 µM | – | – | – | – | – | –
4 | O=C(/C=C/c1ccc([N+](=O)[O-])cc1)c1ccc(Cl)cc1 | 6.18 µM | 6.5 | – | 40.2 µM | 72% | 95% | 40%
5 | COc1ccc(/C=C/C(=O)c2ccccc2)cc1 [4-METHOXY CHALCONE] | 5.93 µM | >16.86 | – | > 100 µM | 72% | 95% | 40%
6 | COc1ccc(-c2nnnn2CC(=O)N2N=C(c3ccc(Cl)cc3)CC2c2ccccc2)cc1 (configuration not stated) | 3.15 µM | 28.76 | – | 90.6 µM | 72% | 95% | 40%
7 | COc1ccc(/C=C/C(=O)c2ccc(Cl)cc2)cc1 | 5.1 µM | 19.05 | – | 97.2 µM | 72% | 95% | 40%
8 | Cc1ncc([N+](=O)[O-])n1CCO [METRONIDAZOLE] | – | >55.55 | – | > 100 µM | – | 95% | –
9 | Cc1ccc(C(=O)/C=C/c2ccc([N+](=O)[O-])cc2)cc1 | 5.08 µM | 16.85 | – | 85.6 µM | 72% | 95% | 40%
10 | Cc1ccc(/C=C/C(=O)c2ccc(C)cc2)cc1 [4,4'-DIMETHYLCHALCONE] | 4.19 µM | – | – | > 100 µM | 72% | 95% | 40%
11 | COc1ccc(-c2nnnn2CC(=O)N2N=C(c3ccccc3)CC2c2ccccc2)cc1 (configuration not stated) | 5.32 µM | 16.03 | – | 85.3 µM | 72% | 95% | 40%
12 | O=C(/C=C/c1ccccc1)c1ccc(Cl)cc1 | 6.96 µM | 13.6 | – | 94.7 µM | 72% | 95% | 40%
13 | COc1ccc(/C=C/C(=O)c2ccc(C)cc2)cc1 | 4.76 µM | >21.01 | – | > 100 µM | 72% | 95% | 40%
14 | O=C(/C=C/c1ccc(Cl)cc1)c1ccc(Cl)cc1 [4',4-DICHLOROCHALCONE] | 5.86 µM | 14.13 | – | 82.8 µM | 72% | 95% | 40%
15 | O=C(/C=C/c1ccccc1)c1ccccc1 [CHALCONE] | 12.9 µM | >7.78 | – | > 100 µM | 72% | 95% | 40%
16 | COc1ccc(-c2nnnn2CC(=O)N2N=C(c3ccccc3)CC2c2ccc([N+](=O)[O-])cc2)cc1 (configuration not stated) | 3.68 µM | 21.68 | – | 79.8 µM | 72% | 95% | 40%
17 | O=C(/C=C/c1ccc(Cl)cc1)c1ccccc1 [4-CHLORO CHALCONE] | 7.32 µM | 13.27 | – | 97.2 µM | 72% | 95% | 40%
18 | Cc1ccc(/C=C/C(=O)c2ccc(Cl)cc2)cc1 | 5.32 µM | 17.4 | – | 92.6 µM | 72% | 95% | 40%
19 | Cc1ccc(C(=O)/C=C/c2ccc(Cl)cc2)cc1 | 5.22 µM | 14.21 | – | 74.2 µM | 72% | 95% | 40%
20 | COc1ccc(-c2nnnn2CC(=O)N2N=C(c3ccccc3)CC2c2ccc(OC)cc2)cc1 (configuration not stated) | 1.16 µM | >86.2 | ≥ 68% | > 100 µM | – | – | –
21 | Cc1ccc(C(=O)/C=C/c2ccccc2)cc1 | 4.83 µM | >20.7 | – | > 100 µM | 72% | 95% | 40%

Second part, led by results:

Row | IC50 (Entamoeba histolytica) | Structure (SMILES) | Ratio IC50 [1] | viability at 48 h, 100 µM [2] | IC50 (HepG2) | viability at 48 h, 25 µM (in vitro [3]) | viability at 48 h, 3.13 µM (in vitro [4]) | viability at 48 h, 100 µM [5]
22 | 2.84 µM | COc1ccc(-c2nnnn2CC(=O)N2N=C(c3ccc(C)cc3)CC2c2ccc(Cl)cc2)cc1 (configuration not stated) | 34.5 | – | 98 µM | 72% | 95% | 40%
23 | 4.89 µM | COc1ccc(-c2nnnn2CC(=O)N2N=C(c3ccc(Cl)cc3)CC2c2ccc([N+](=O)[O-])cc2)cc1 (configuration not stated) | 17.68 | – | 86.5 µM | 72% | 95% | 40%
24 | 2.96 µM | COc1ccc(-c2nnnn2CC(=O)N2N=C(c3ccc(Cl)cc3)CC2c2ccc(C)cc2)cc1 (configuration not stated) | 31.28 | – | 92.6 µM | 72% | 95% | 40%
25 | 4.65 µM | COc1ccc(-c2nnnn2CC(=O)N2N=C(c3ccc(Cl)cc3)CC2c2ccc(Cl)cc2)cc1 (configuration not stated) | 17.26 | – | 80.3 µM | 72% | 95% | 40%
26 | 1.08 µM | COc1ccc(-c2nnnn2CC(=O)N2N=C(c3ccc(C)cc3)CC2c2ccc(OC)cc2)cc1 (configuration not stated) | >92.59 | ≥ 68% | > 100 µM | – | – | –
27 | 3.02 µM | COc1ccc(-c2nnnn2CC(=O)N2N=C(c3ccccc3)CC2c2ccc(Cl)cc2)cc1 (configuration not stated) | 26.62 | – | 80.4 µM | 72% | 95% | 40%
28 | 0.86 µM | COc1ccc(-c2nnnn2CC(=O)N2N=C(c3ccc(C)cc3)CC2c2ccc(C)cc2)cc1 (configuration not stated) | >116.27 | ≥ 68% | > 100 µM | – | – | –
29 | 2.63 µM | COc1ccc(-c2nnnn2CC(=O)N2N=C(c3ccc(C)cc3)CC2c2ccc([N+](=O)[O-])cc2)cc1 (configuration not stated) | >38.02 | – | > 100 µM | 72% | 95% | 40%
30 | 2.63 µM | COc1ccc(-c2nnnn2CC(=O)N2N=C(c3ccc(Cl)cc3)CC2c2ccc(OC)cc2)cc1 (configuration not stated) | >38.02 | – | > 100 µM | 72% | 95% | 40%
31 | 1.2 µM | COc1ccc(-c2nnnn2CC(=O)N2N=C(c3ccc(C)cc3)CC2c2ccccc2)cc1 (configuration not stated) | >83.33 | ≥ 68% | > 100 µM | – | – | –
